From publication PMC5199138 (Cancer chemotherapy and pharmacology, 2016)
Entries after “also recorded” stand apart in the source; their conditions may differ.

Columns and labels:
[1] = system: γH2AX; test: γH2AX in hair follicles; format: in vivo, human; details: 4 patients, daily trial, 4-6 h post-infusion vs pre-infusion; p=0.027, 1-sided
[2] = target: T1, Top1 (Homo sapiens, UniProt P11387); test: Top1 levels in PBMCs; format: in vivo
T1 sequence (P11387 1-765): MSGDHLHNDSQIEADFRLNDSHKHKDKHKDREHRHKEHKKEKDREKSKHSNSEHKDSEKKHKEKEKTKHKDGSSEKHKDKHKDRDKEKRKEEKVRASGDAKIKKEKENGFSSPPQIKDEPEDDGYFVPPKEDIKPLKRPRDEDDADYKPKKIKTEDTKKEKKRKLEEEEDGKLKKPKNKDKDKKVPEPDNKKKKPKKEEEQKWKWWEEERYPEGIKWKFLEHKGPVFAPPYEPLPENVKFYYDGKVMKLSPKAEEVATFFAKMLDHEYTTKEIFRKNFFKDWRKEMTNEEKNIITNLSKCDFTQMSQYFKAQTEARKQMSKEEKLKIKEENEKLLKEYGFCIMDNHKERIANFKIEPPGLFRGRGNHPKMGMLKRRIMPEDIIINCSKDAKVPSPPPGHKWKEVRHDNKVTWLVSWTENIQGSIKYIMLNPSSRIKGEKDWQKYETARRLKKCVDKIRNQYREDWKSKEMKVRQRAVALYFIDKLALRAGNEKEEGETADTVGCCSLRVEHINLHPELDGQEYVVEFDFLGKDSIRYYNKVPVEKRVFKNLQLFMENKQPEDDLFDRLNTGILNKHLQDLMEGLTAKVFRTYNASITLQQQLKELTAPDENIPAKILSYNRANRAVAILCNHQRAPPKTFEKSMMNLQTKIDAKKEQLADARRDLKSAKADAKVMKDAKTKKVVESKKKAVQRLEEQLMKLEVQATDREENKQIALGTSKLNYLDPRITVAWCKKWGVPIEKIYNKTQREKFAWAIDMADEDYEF
Outline: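 PBMCs collected in the daily trial before dosing and 4 h after infusion start on cycle 1 days 1 and 3. Top1 measured by validated immunofluorescence assay, expressed as pg/10^7 cells. Reportable only if pre-dose Top1 exceeded twice the LLQ; samples also had to pass assay QC. Result given as percent change from baseline per patient.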

[3] = target: T1, Top1; test: Top1 levels in paired tumor biopsies; format: in vivo; details: of the 8 patients on the daily schedule
Outline: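 Daily schedule: tumor biopsies taken at baseline and 2–4 h after infusion start on cycle 1 day 3. Top1 quantified by validated immunofluorescence assay (pg/μg protein). Pre-dose value had to exceed twice the LLQ to allow detection of a 50% reduction. Reported as percent change from baseline for each patient.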

[4] = system: patients with advanced solid tumors; test: Phase I trial, weekly schedule; format: in vivo
[5] = cited from earlier work
[6] = system: patients with advanced solid tumors; test: Phase I trial, daily schedule; format: in vivo
[7] = Plasma and urine pharmacokinetics; format: in vivo, human; details: for AUC(0-t) / Cmax / AUC(0-inf) / half-life: human, plasma, intravenous
[8] = weekly trial, Total (N=21), all dose levels, SD of geometric mean in parenthesis
[9] = weekly trial, W1, 60 mg/m^2 over 3 h, N=6, SD of geometric mean in parenthesis
[10] = weekly trial, W2, 90 mg/m^2 over 3 h, N=8, SD of geometric mean in parenthesis
[11] = weekly trial, W3, 135 mg/m^2 over 3 h, N=7, SD of geometric mean in parenthesis

With `COc1cc2c3c(n(CCCN4CCOCC4)c(=O)c2cc1OC)-c1cc2c(cc1C3=O)OCO2` [indotecan] the “γH2AX formation in hair bulbs” value [1] was “induced significant DNA damage”, the “Effects of treatment on PBMC Top1 levels” value ([2]; DL-D2 through DL-D6, 4 h after start of infusion, cycle 1 days 1 and 3) was “inconclusive” and the “Decrease in PBMC Top1 level” value ([2]; patients #0003 and #0015, post-dose vs baseline) was over 70%. For the same compound, the “Number of patients with significant Top1 decreases in post-treatment biopsies” value [3] was 3, the “Maximum tolerated dose (MTD)” value ([4]; days 1, 8, 15 in 28-day cycles, iv over 3 h) was 90 mg/m^2 and the Principal toxicity ([4]; in vivo) was “myelosuppression”. The “Objective response (RECIST)” value ([4]; weekly schedule, 21 patients) was “No objective responses were observed on either schedule; also recorded: no patient on either schedule had an objective response”, the “Drug in the unbound state (protein binding)” value [5] was “approximately 2%” and the “Maximum tolerated dose (MTD)” value ([6]; daily for 5 days in 28-day cycles, iv over 1 h) was 60 mg/m^2/day. The “Objective response (RECIST)” value ([6]; daily schedule, 21 patients) was “No objective responses were observed on either schedule; also recorded: no patient on either schedule had an objective response”, the Principal toxicity ([6]; in vivo) was “myelosuppression” and the “Renal excretion 0–24 h” value ([7]; daily trial, D1, 2.5 mg/m^2 over 1 h, N=1) was 0.49% dose. For the same compound, the “Renal excretion 0–24 h” value ([7]; daily trial, D2, 5 mg/m^2 over 1 h, N=3, SD of geometric mean in parenthesis) was 0.48% (0.21%) % dose, the “Renal excretion 0–24 h” value ([7]; daily trial, D3, 10 mg/m^2 over 1 h, N=1) was 0.36% dose and the “Renal excretion 0–24 h” value ([7]; daily trial, D4, 20 mg/m^2 over 1 h, N=1) was 0.26% dose. For the same compound, the “Renal excretion 0–24 h” value ([7]; daily trial, D5a, 60 mg/m^2 over 1 h, N=6, SD of geometric mean in parenthesis) was 0.18% (0.17%) % dose, the “Renal excretion 0–24 h” value ([7]; daily trial, D6, 80 mg/m^2 over 1 h, N=3, SD of geometric mean in parenthesis) was 0.26% (0.03%) % dose and the “Renal excretion 0–24 h” value ([7]; daily trial, Total (N=20), all dose levels, SD of geometric mean in parenthesis) was 0.24% (0.17%) % dose. For the same compound, the “Clearance as share of human hepatic blood flow” value ([7]; hepatic blood flow from ref 15) was “approximately 2%”, the AUC(0-t) ([7]; 2.5 mg/m2, AUC0–24, daily trial, D1, 2.5 mg/m^2 over 1 h, N=1) was 0.547 µg·h/mL and the Cmax ([7]; 2.5 mg/m2, Cmax, daily trial, D1, 2.5 mg/m^2 over 1 h, N=1) was 0.0943 µg/mL. For the same compound, the AUC(0-t) ([7]; 5 mg/m2, AUC0–24, daily trial, D2, 5 mg/m^2 over 1 h, N=3, SD of geometric mean in parenthesis) was 1.45 µg·h/mL, the Cmax ([7]; 5 mg/m2, Cmax, daily trial, D2, 5 mg/m^2 over 1 h, N=3, SD of geometric mean in parenthesis) was 0.191 µg/mL and the AUC(0-inf) ([7]; 60 mg/m2) was 56.4 µg·h/mL. The AUC(0-t) ([7]; 60 mg/m2, AUC0–24, daily trial, D5a, 60 mg/m^2 over 1 h, N=6, SD of geometric mean in parenthesis) was 12.8 µg·h/mL, the AUC(0-t) ([7]; 60 mg/m2, AUC0–24, weekly trial, W1, 60 mg/m^2 over 3 h, N=6, SD of geometric mean in parenthesis) was 13.7 µg·h/mL and the Cmax ([7]; 60 mg/m2, Cmax, daily trial, D5a, 60 mg/m^2 over 1 h, N=6, SD of geometric mean in parenthesis) was 1.61 µg/mL. For the same compound, the Cmax ([7]; 60 mg/m2, Cmax, weekly trial, W1, 60 mg/m^2 over 3 h, N=6, SD of geometric mean in parenthesis) was 1.27 µg/mL, the half-life ([7]; 60 mg/m2, t1/2, weekly trial, W1, 60 mg/m^2 over 3 h, N=6, SD of geometric mean in parenthesis) was 89 h and the AUC(0-t) ([7]; 80 mg/m2, AUC0–24, daily trial, D6, 80 mg/m^2 over 1 h, N=3, SD of geometric mean in parenthesis) was 14.7 µg·h/mL. For the same compound, the Cmax ([7]; 80 mg/m2, Cmax, daily trial, D6, 80 mg/m^2 over 1 h, N=3, SD of geometric mean in parenthesis) was 1.65 µg/mL, the AUC(0-inf) ([7]; 90 mg/m2) was 88.6 µg·h/mL and the AUC(0-t) ([7]; 90 mg/m2, AUC0–24, weekly trial, W2, 90 mg/m^2 over 3 h, N=8, SD of geometric mean in parenthesis) was 18.7 µg·h/mL. It also gave a Cmax ([7]; 90 mg/m2, Cmax, weekly trial, W2, 90 mg/m^2 over 3 h, N=8, SD of geometric mean in parenthesis) of 1.69 µg/mL, a half-life ([7]; 90 mg/m2, t1/2, weekly trial, W2, 90 mg/m^2 over 3 h, N=8, SD of geometric mean in parenthesis) of 74 h and an AUC(0-inf) ([7]; 135 mg/m2) of 70.8 µg·h/mL. The AUC(0-t) ([7]; 135 mg/m2, AUC0–24, weekly trial, W3, 135 mg/m^2 over 3 h, N=7, SD of geometric mean in parenthesis) was 21.5 µg·h/mL, the Cmax ([7]; 135 mg/m2, Cmax, weekly trial, W3, 135 mg/m^2 over 3 h, N=7, SD of geometric mean in parenthesis) was 1.93 µg/mL and the half-life ([7]; 135 mg/m2, t1/2, weekly trial, W3, 135 mg/m^2 over 3 h, N=7, SD of geometric mean in parenthesis) was 50 h. The “Inter-patient variability, coefficient of variation in drug clearance” value ([7]; in vivo) was 58%, the Clearance ([7]; patients) was 1 L/h/m^2 and the CL [7, 8] was 1.27 (0.74) L/h/m^2. The “Renal excretion 0–24 h” value [7, 8] was 0.19% (0.13%) % dose, the Vss [7, 8] was 109 (69) L/m^2 and the CL [7, 9] was 1.06 (0.34) L/h/m^2. For the same compound, the “Renal excretion 0–24 h” value [7, 9] was 0.21% (0.08%) % dose, the Vss [7, 9] was 116 (121) L/m^2 and the CL [7, 10] was 1.02 (0.73) L/h/m^2. For the same compound, the “Renal excretion 0–24 h” value [7, 10] was 0.15% (0.13%) % dose, the Vss [7, 10] was 99.3 (32.6) L/m^2 and the CL [7, 11] was 1.91 (0.73) L/h/m^2. For the same compound, the “Renal excretion 0–24 h” value [7, 11] was 0.22% (0.16%) % dose and the Vss [7, 11] was 114 (39) L/m^2.
